Results on 2 compounds are retold here after ChEMBL document CHEMBL1124474, “7-[3-(4-acetyl-3-methoxy-2-propylphenoxy)propoxy]-3,4-dihydro-8- propyl-2H-1-benzopyran-2-carboxylic acid: an orally active selective leukotriene B4 receptor antagonist” (J Med Chem, 1989).

As a reminder, the inhibition is the percentage by which the read-out fell short of the control. In general, IC50 refers to the point on the concentration scale where inhibition reaches its midpoint. A low value points to inhibition by little substance.

Experiment [1] is filed under the species Homo sapiens. Nature of the experiment: Inhibition of human neutrophil leukotriene B4 induced neutrophil degranulation at 10e-5 M compound concentration; NA = not active. The class given is functional. Put shortly:
(§1)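 Human neutrophils (3×10^6 in 1 mL HBSS) preincubated with cytochalasin B (5 µg) 5 min at 37 °C, then compound 7 min, then stimulated 2-20 min with LTB4 5×10^-8 M. Degranulation read as myeloperoxidase released into medium; pellets sonicated in phosphate buffer with 0.4% Triton X-100, supernatants brought to 0.4% Triton, both assayed.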

The species named for experiment [2] is Homo sapiens. The experiment in a line: Inhibition of human neutrophil leukotriene B4 induced neutrophil chemotaxis at 10e-5 M compound concentration; NA = not active. The class given is functional. In short, it runs like this: (§2)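 Human neutrophils isolated from citrated peripheral blood by 5% dextran sedimentation, Histopaque centrifugation and hypotonic erythrocyte lysis. 3×10^6 cells/mL in HEPES-buffered HBSS in upper well of modified Boyden chamber; lower well, across polycarbonate membrane, held HBSS or 3×10^-8 M LTB4 ± compound. 90 min, 37 °C; lower-well cells lysed, nuclei counted (Coulter); % inhibition after subtracting mean HBSS random migration.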

Experiment [3] concerns Homo sapiens. Nature of the experiment: Blood plasma levels of compound after 40 mg/kg oral dose of compound at 1 hr. The class given is functional, organism-based. Details: dose 40 mg/kg. Put shortly: (§3)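 Single 40 mg/kg oral dose; blood plasma drug level sampled at 1 h and 12 h after dosing.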
Experiment [4] addresses T1, Cysteinyl leukotriene receptor 1 (Cavia porcellus) (UniProt Q2NNR5).
T1 sequence (whole entry): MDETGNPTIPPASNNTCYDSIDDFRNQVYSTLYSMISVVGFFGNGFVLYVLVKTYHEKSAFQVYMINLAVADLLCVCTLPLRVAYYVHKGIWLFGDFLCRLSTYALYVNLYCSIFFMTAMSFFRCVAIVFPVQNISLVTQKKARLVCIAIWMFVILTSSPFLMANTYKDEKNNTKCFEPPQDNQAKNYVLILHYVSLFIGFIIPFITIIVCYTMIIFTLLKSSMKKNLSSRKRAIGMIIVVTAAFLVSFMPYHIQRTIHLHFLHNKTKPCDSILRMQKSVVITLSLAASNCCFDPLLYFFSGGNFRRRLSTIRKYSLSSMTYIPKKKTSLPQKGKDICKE
Nature of the experiment: Inhibition of binding to the leukotriene D4 receptor at 1*10e-5 M concentration. In short, it runs like this: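 Competition binding at LTD4 receptor: protein adjusted to about 0.1 nM receptor with 1 nM [3H]LTD4, 30 min at 24 °C; bound and free ligand separated by filtration. Compound tested at 1×10^-5 M.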

The test system of experiment [5] is Homo sapiens. The experiment in a line: Blood plasma levels of compound after 40 mg/kg oral dose of compound at 12 hr. It is filed as functional, organism-based. Details: dose 40 mg/kg. Put shortly: as §3
For another experiment, the species on record is Bos taurus. Nature of the experiment: Inhibition of bovine heart phosphodiesterase at 50 uM (no inhibition).
Experiment [6] is filed under the species Homo sapiens. The experiment in a line: Inhibition of human neutrophil leukotriene B4 induced neutrophil degranulation. It is filed as functional. Put shortly:
as §1

For experiment [7], the species on record is Homo sapiens. Nature of the experiment: Inhibition of human neutrophil leukotriene B4 induced neutrophil chemotaxis. The class given is functional. In short, it runs like this:
as §2

In the next experiment the test system is Cavia porcellus. Nature of the experiment: Topical effective dose when coapplied with phorbol ester (PMA) was assessed by ear weight as a reflection of edema. The class given is functional.

The source made the active and inactive calls. No cut-off for these calls is given here.

In the case of `CCCc1c(OCCCOc2ccc3c(c2CCC)OC(C(=O)O)CC3)ccc(C(C)=O)c1O` (centres undefined), the result in the experiment filed under Homo sapiens [1] and in the experiment listed under Homo sapiens [2] was inactive.
As to `CCCc1c(OCCCOc2ccc(C(C)=O)c(OC)c2CCC)ccc2c1OC(C(=O)O)CC2` (centres undefined) [SC-41390], the figures for the Plasma level in the experiment on Homo sapiens [3] and with Homo sapiens [5] were 7 µg/mL and 12 µg/mL, respectively. In experiment [4], this compound came in with an inhibition of 4%. The inhibition entry in the experiment listed under Bos taurus is “inactive”. In addition, the IC50 stood at 1000 nM in the experiment filed under Homo sapiens [6] and 2000 nM in the experiment listed under Homo sapiens [7]. Further, the ED50 in the experiment with Cavia porcellus is listed as 4.1 uM ear-1.
